From PubChem
TNAP inh no acc – inhibitors of human TNAP without phosphate acceptor; P05186; purified TNAP, CDP-star luminescence, 30 min; inhibition, % at 20 µM; hit rate 0.26% among 200,000; AID 1012;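 active = tissue-nonspecific alkaline phosphatase inhibition above about 50% at 20 µM in the single-dose screen, limit read from the data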
Target sequence (P05186 whole entry, looked up): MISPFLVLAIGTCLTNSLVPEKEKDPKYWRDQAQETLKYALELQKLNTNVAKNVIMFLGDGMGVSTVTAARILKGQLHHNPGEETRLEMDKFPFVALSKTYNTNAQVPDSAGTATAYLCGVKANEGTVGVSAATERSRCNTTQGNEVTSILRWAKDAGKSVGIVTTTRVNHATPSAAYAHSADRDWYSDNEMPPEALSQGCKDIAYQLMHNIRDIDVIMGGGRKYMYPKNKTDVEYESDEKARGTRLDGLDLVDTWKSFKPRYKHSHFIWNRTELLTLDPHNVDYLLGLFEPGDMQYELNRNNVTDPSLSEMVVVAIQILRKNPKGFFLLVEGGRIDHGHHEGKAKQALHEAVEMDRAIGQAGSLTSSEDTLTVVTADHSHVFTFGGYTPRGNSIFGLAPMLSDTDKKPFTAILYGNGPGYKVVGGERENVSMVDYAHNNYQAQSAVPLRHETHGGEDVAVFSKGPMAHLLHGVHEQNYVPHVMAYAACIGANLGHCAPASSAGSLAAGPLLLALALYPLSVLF
ABCB1 block – inhibitors of human ABCB1 transporter, ABCG2 counter-screen | P08183 | CCRF-Adr cells, JC-1 efflux, flow cytometry | inhibition, % at 6.6 µM | hit rate 0.067% among 190,000; in the data active = inhibition above about 40%;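 note: higher value means more JC-1 retained so stronger ABCB1 efflux block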
ABCG2 block – blocks JC-1 efflux by human ABCG2 transporter; Q9UNQ0; IgMXP3 cells, flow cytometry; inhibition, % at 6.6 µM; hit rate 0.1% among 190,000; AID 1325;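 active = inhibition above 80%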
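Test system: ABCG2 IgMXP3 and barcoded ABCB1 CCRF-Adr cell mix; Schedule: cells with compound and JC-1, 10 min at 25 °C, rotating, no wash; Technique: flow cytometry of retained JC-1 fluorescence; Measure: % inhibition of efflux relative to nicardipine and DMSO; Controls: nicardipine high and DMSO low controls.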
TNAP inh hi DEA – inhibitors of human TNAP at high phosphate acceptor concentration; purified TNAP, CDP-star luminescence, 1 M DEA; inhibition, % at 20 µM; hit rate 0.03% among 200,000;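 active = over 50% inhibition of tissue-nonspecific alkaline phosphatase at 20 µM in the single-dose screen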
PKD1 kinase inh – inhibitors of human PKD1 kinase | AID 797 | inhibition, % (concentration not given with the values) | hit rate 0.056% among 200,000 | Q15139 | PKD1 kinase fluorescence polarization assay; in the data active = inhibition above about 50%
TNAP act hiacc – increases human TNAP activity under high phosphate acceptor concentration | P05186 | purified TNAP, CDP-star luminescence, 1 M DEA, 30 min; stronger effect = higher value; 0 = EDTA background, 1 = DMSO-only activity | activation factor at 20 µM | 200,000 tested, under 10 active;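 active = activation factor at least 2 at 20 µM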
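Measured by: Luminescent substrate turnover signal | Test system: Human TNAP | Input: TNAP 1/800 final | Dosing: 20 µM single point | Schedule: 30 min, room temperature | Controls: EDTA wells as negative control, DMSO wells as positive control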
Hits are given with their value; – = inactive; · = no result shown; + = active, no number. The list is not random: actives were taken first. Their share in the collection is about 0.48%.

SMILES	TNAP inh no acc	ABCB1 block	ABCG2 block	TNAP inh hi DEA	PKD1 kinase inh	TNAP act hiacc
COc1ccc(NC(=O)/C(=C/c2ccc3c(c2)OCO3)NC(C)=O)cc1	–	–	–	–	–	–
CCN(C(=O)COC(=O)/C=C/c1cccc([N+](=O)[O-])c1)c1ccccc1	–	–	–	–	–	–
N#CC1=C(N)Oc2n[nH]c(-c3cccs3)c2C1C1CCCCC1 (configuration not stated)	–	–	–	–	–	–
COc1cc(/C=C2\SC(=O)N(CCN)C2=O)ccc1OS(=O)(=O)c1cc(C)ccc1C	–	–	–	–	–	–
Cc1ccc2c(CSc3nncn3C)cc(=O)oc2c1C	–	–	–	–	–	–
COc1ccc(-n2nnnc2SCC(N)=O)cc1	–	–	–	–	–	–
O=C(NNC(=O)c1cc2cc(Br)ccc2oc1=O)c1ccc(O)cc1	82	–	–	–	–	–
O=C1/C(=C/c2ccc(O)cc2)SC(=S)N1Cc1cccnc1	–	–	–	63	–	–
CC(C)NCC(O)c1ccc(NS(C)(=O)=O)cc1 (configuration not stated)	–	·	–	–	·	–
CCOc1cc(/C=C2/SC(=S)N(CC3CCCO3)C2=O)ccc1O (configuration not stated)	–	–	–	52	–	–
O=C1C2N=NN(CC(=O)N3N=C(c4ccccc4)CC3c3ccc([N+](=O)[O-])cc3)C2C(=O)N1c1ccccc1 (configuration not stated)	–	–	–	–	–	–
N#C/C(=C\c1ccc(N2CCCCC2)o1)C(=O)Nc1cccc(Br)c1	–	60	122	–	–	–
O=C(Nc1nc2c(s1)CN(Cc1ccccc1)CC2)C1CCC1	–	–	–	–	–	–
COc1ccc(S(=O)(=O)N2CCCCCC2)cc1C(=O)OCC(=O)NC(N)=O	–	–	–	–	–	–
Oc1ccc(N=Nc2n[nH]c(-c3ccc(Cl)cc3)n2)cc1	69	–	–	–	–	–
COc1ccc(-c2[nH]ncc2CN(C)C(C)c2ccon2)c(OC)c1 (configuration not stated)	–	–	–	–	–	–
COc1cc(NC(=S)NCCCN2CCOCC2)cc(OC)c1	–	–	–	–	–	–
COc1ccccc1-c1nc(NC(C)=O)n[nH]1	93	–	–	–	–	–
CN1C(=S)N(c2cccnc2)C(=O)/C1=C\c1ccc(N(C)C)cc1	52	–	–	–	–	–
COc1cccc(/C=N/NC(=O)CNC(=O)c2ccc(S(=O)(=O)N3CCCC3)cc2)c1OC	–	–	–	–	–	–
COc1ccccc1-c1nnc(NC(C)=O)s1	–	–	–	–	–	–
Cc1ccc(-c2cc(C(=O)N/N=C/c3ccco3)[nH]n2)cc1	87	–	–	–	–	–
COc1ccc(-n2cc(-c3ccccc3)[nH]c2=S)cc1	–	–	–	–	–	–
O=C(CSc1ccc2ccccc2c1)Nc1ccncc1	–	–	–	–	–	–
O=c1/c(=C/c2ccco2)sc2nc(-c3ccccc3Br)nn12	58	–	–	–	–	–
SMILES	TNAP inh no acc	ABCB1 block	ABCG2 block	TNAP inh hi DEA	PKD1 kinase inh	TNAP act hiacc
Cc1cc(C)c2c(-n3cccc3)n[nH]c2n1	68	–	–	–	–	–
COc1ccc(-c2[nH]ncc2CN(CCO)Cc2cccs2)c(F)c1	69	–	–	–	–	–
CCCc1cc2c(cc1NC(=O)c1ccco1)OCO2	–	–	–	–	–	–
CCOc1ccc(-n2cc(-c3ccc(OC)c(OC)c3)[nH]c2=S)cc1	62	–	–	–	–	–
O=c1cc(-c2ccc([N+](=O)[O-])cc2)nc2cc(-c3ccc(Cl)cc3)[nH]n12	51	–	–	–	–	–
O=C(/C=C/c1ccc(N2CCC(c3ccccc3)=N2)cc1)c1ccccc1	–	75	81	–	–	–
COc1ccc(-c2nc3n(n2)C(=O)CC(c2ccco2)S3)cc1 (configuration not stated)	76	–	–	–	–	–
CC(=O)c1cc2c(cc1NC(=O)c1ccccc1C)OCO2	–	–	–	–	–	–
COc1ccc(C2=NN(C(N)=S)C(c3ccco3)C2)cc1 (configuration not stated)	–	–	–	–	–	–
CCOc1cc(/C=C2\SC(=S)N(NC(=O)c3cccnc3)C2=O)ccc1O	–	–	–	51	–	–
COc1cccc(/C=C2\SC(=S)N(CC3CCCO3)C2=O)c1 (configuration not stated)	–	–	–	–	–	–
O=C(CSc1n[nH]c(-c2ccccc2Br)n1)NCCN1C(=O)CSC1=O	84	–	–	–	–	–
CN(C)c1ccc(/C=C(\C#N)C(=O)Nc2nc3c(s2)CCN(Cc2ccccc2)C3)cc1	55	–	–	–	–	–
CCN(CC)CC(=O)Nc1ccc(-c2ccc(NC(=O)CN(CC)CC)c(OC)c2)cc1OC	–	–	–	–	–	–
Cc1ccc([N+](=O)[O-])cc1NCC(=O)NN	79	–	–	–	–	–
O=C(CSc1ccncc1)Nc1ccc2ccccc2c1	–	–	–	–	71	–
O=C(CCN1C(=O)/C(=C/c2cccc(Br)c2)SC1=S)NNC(=O)c1cccnc1	–	–	–	–	–	–
CC(C)c1csc(CN2CCC(N3CCC(C(=O)N4CCOCC4)CC3)CC2)n1	–	–	–	–	–	–
NC(=O)c1ccc(-n2nnnc2SCC(=O)c2ccc(O)c(O)c2)cc1	82	–	–	–	–	–
COc1ccc(S(=O)(=O)N[C@H](C(=O)O)C(C)C)cc1	–	54	–	–	–	–
O=C(c1cc(-c2ccccc2)n[nH]1)N1CCc2c([nH]c3ccccc23)C1c1ccccn1 (configuration not stated)	62	–	–	–	–	–
Oc1ccc(/C=N/NC(=S)Nc2cccnc2)cc1O	78	–	–	–	–	–
C#CCOCCOCCOCCNc1nc(N2CCN(C(=O)Cn3cc(CCCN=C(N)N)nn3)CC2)nc(N2CCN(C(=O)[C@H]([C@@H](C)CC)n3cc(CCCN=C(N)N)nn3)CC2)n1	–	–	–	–	–	–
N#CC1=C(N)Oc2n[nH]c(-c3cccs3)c2C1C1C=CCCC1 (configuration not stated)	54	–	–	–	–	–
CCS(=O)(=O)n1nc(-c2ccc(Cl)cc2)nc1SCc1ccccc1	62	–	–	–	–	–
CCOC(=O)c1c(CSc2cccs2)n(C)c2cc(Br)c(O)c(CN(C)C)c12	–	–	–	–	–	–
